Laboratory results taken from ChEMBL document CHEMBL1121655, “Methylangelicins: new potential agents for the photochemotherapy of psoriasis. Structure-activity study on the dark and photochemical interactions with DNA” (J Med Chem, 1981).
Converted amounts (≈) assume the structure as drawn.

Legend:
[1] = Water solubility (solubility in mol/L); assay type: ADME; settings: read-out: S
[2] = test system: Ehrlich; experiment: Compound was evaluated for the inhibition of RNA synthesis in Ehrlich Ascites tumor cells by irradiation (365 nm) at 1.9 x 10 e-5M; assay type: functional
Summary of the method: (§1)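 Ehrlich ascites cells, 2×10^7 cells/mL in Hank's solution, on ice with 1.9×10^-5 M compound, irradiated by HPW 125 lamp at 20 cm (2.02×10^16 quanta/s). Then 2×10^6 cells pulsed 15 min at 37 °C with 1 μCi [3H]thymidine (DNA) or [3H]uridine (RNA). TCA-insoluble counts as % of untreated. Each dose at least in duplicate. D50 = UV dose giving 50% inhibition.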

[3] = test system: Ehrlich; experiment: Compound was evaluated for the inhibition of DNA synthesis in Ehrlich Ascites tumor cells by irradiation (365 nm) at 1.9 x 10 e-5M; assay type: functional; summary of the method: as §1
[4] = test system: Nucleic Acid; experiment: (§2) Compound was evaluated for association constant in the calf thymus DNA; assay type: functional; settings: Bos taurus
Summary of the method: (§3)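 Equilibrium dialysis at 25 ± 0.05 °C in the dark, 12 h with shaking, across a cellophane membrane. Tritiated angelicin at slightly below its water solubility in 0.02 M NaCl with 1 mM EDTA, against DNA at 3×10^-3 to 3×10^-4 M. Both phases counted by scintillation to give r and c. K and n fitted iteratively to the McGhee–von Hippel equation.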

[5] = test system: Nucleic Acid; experiment: Compound was evaluated for rate constant in the calf thymus DNA; assay type: functional; settings: Bos taurus
Summary of the method: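 DNA at 2.3×10^-3 M in 2×10^-3 M NaCl and 1×10^-3 M EDTA with 3×10^-5 M labeled furocoumarin. Irradiated at 365 nm, 1.07×10^16 quanta s^-1 mL^-1, for increasing times in a thermostatted bath. Complexed fraction at time 0 taken from dialysis at 2 mM NaCl with ligand:nucleotide 1:76.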

[6] = test system: Nucleic Acid; experiment: as §2; assay type: nucleic-acid assay; settings: Bos taurus; summary of the method: as §3

Q: For `Cc1cc2c(ccc3ccc(=O)oc32)o1`, which solubility [1] is on record?
A: Its solubility is 12 µg/mL (≈ 59.9 µM).

Q: What about the D50 [2] of the same compound?
A: Its D50 is 1.74e+19 quanta.

Q: What about the D50 [3] of the same compound?
A: Its D50 is 1.66e+19 quanta.

Q: What about the K [4] of the same compound?
A: Its K is 1200.

Q: What about the Rate constant [5] of the same compound?
A: Its Rate constant is 0.021 min⁻¹.

Q: For `Cc1cc2occc2c2oc(=O)ccc12`, which solubility [1] is on record?
A: Its solubility is 4.5 µg/mL (≈ 22.5 µM).

Q: And the D50 [2]?
A: Its D50 is 8.3e+18 quanta.

Q: What about the D50 [3] of the same compound?
A: The D50 was 9.1e+18 quanta.

Q: What about the K [4] of the same compound?
A: The K was 1560.

Q: What about the Rate constant [5] of the same compound?
A: Its Rate constant is 0.034 min⁻¹.

Q: With `Cc1cc2c(ccc3c(C)cc(=O)oc32)o1` as the compound, how does the K [6] read?
A: The K was 1450.

Q: What about the D50 [2] of the same compound?
A: The D50 was 1.35e+19 quanta.

Q: And the D50 [3]?
A: Its D50 is 1.09e+19 quanta.

Q: With `Cc1cc2c(cc(C)c3ccc(=O)oc32)o1` as the compound, how does the solubility [1] read?
A: The solubility was 3 µg/mL (≈ 14 µM).

Q: What about the D50 [2] of the same compound?
A: The D50 was 6.6e+18 quanta.

Q: What about the D50 [3] of the same compound?
A: The D50 was 1.38e+19 quanta.

Q: What about the K [4] of the same compound?
A: The K was 1750.

Q: What about the Rate constant [5] of the same compound?
A: Its Rate constant is 0.027 min⁻¹.

Q: What does the source list for `Cc1cc(=O)oc2c1ccc1occc12`?
A: solubility [1]: 4 µg/mL (≈ 20 µM); D50 [2]: 1.81e+19 quanta; D50 [3]: 2.4e+19 quanta; K [4]: 1400; Rate constant [5]: 0.016 min⁻¹

Q: Which results are given for `O=c1ccc2cc3ccoc3cc2o1` [PSORALEN]?
A: D50 [2]: 1.4e+19 quanta; D50 [3]: 9.1e+18 quanta

Q: With `O=c1ccc2ccc3occc3c2o1` [ANGELICIN] as the compound, how does the solubility [1] read?
A: Its solubility is 20 µg/mL (≈ 107 µM).

Q: And the D50 [2]?
A: Its D50 is 2.33e+19 quanta.

Q: What about the D50 [3] of the same compound?
A: Its D50 is 2.5e+19 quanta.

Q: What about the K [4] of the same compound?
A: Its K is 560.

Q: And the Rate constant [5]?
A: Its Rate constant is 0.011 min⁻¹.
